Jurkat tox 60K = cytotoxicity toward Jurkat T cells, primary screen, cytotoxicity control, cell-based, Jurkat E6.1, 60K MLSMR library; Jurkat E6.1 viability, ATP luminescence, 48 h; inhibition, % at 4 µM; hit rate 1.2% among 56,000;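 active means inhibition above the mean inhibition of all tested compounds plus 3 SD, cut at about 28% in these data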
SKBR3 24h inh = SK-BR-3 proliferation inhibitors, primary screen, cell-based, human, 24 h; viability, % at 10 µM; AID 847, 2007; SK-BR-3 viability, CellTiter-Glo ATP luminescence; hits give low values; hit rate 0.47% among 41,000;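 active means viability at or below the median of all test compounds minus 3 SD, in both replicates if run twice, cut at about 45% in these data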;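 further: 100% = median untreated cell wells and 0% = median positive control drug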
HEK293 NFkB inh = inhibitors of PMA/ionomycin-induced NF-kB reporter, primary screen, antigen receptor NF-kB inhibitor project, cell-based, HEK-293 luciferase reporter, luminescence | HEK-293 NF-kB luciferase reporter | hit rate 0.21% among 62,000 | AID 465, 2006 | inhibition, % at 3 µM;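 active means inhibition above the mean of all tested compounds plus 3 SD, cut at about 40% in these data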;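 further: 0% = stimulated DMSO wells and 100% = 10 µM reference inhibitor 5653914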
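Material: HEK-293 cells with stable firefly luciferase reporter driven by four HIV NF-kB elements / Also added: PMA plus ionomycin mix as NF-kB-activating stimulus / Compound dosing: 3 µM once, 0.30% DMSO / Times: 1 h pretreatment, 16 h stimulation, 37 °C / Signal: luminescence / Evaluation: per-plate % inhibition versus controls / Benchmarks: DMSO and 10 µM reference inhibitor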
S1P1 ag pot = S1P1 agonists and agonism potentiators, primary screen, cell-based, primary and confirmation screens, CRE-bla reporter | Sphingosine 1-phosphate receptor 1 (Homo sapiens), P21453 | hit rate 0.57% among 56,000 | S1P1 CRE-bla cells, forskolin, beta-lactamase FRET, potentiator mode; S1P1 agonist co-added at EC20, 2 nM; 100% = saturating reference agonist, 0% = basal | activation, % at 9.5 µM;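 active means activation above a cutoff set at the mean activation of all tested compounds plus 3 SD, cut at about 54% in these data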;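 further: forskolin at 4 µM as EC80 and the EC20 agonist is SEW2871; 100% = SEW2871 at its EC100 plus forskolin at EC80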
Target sequence (P21453 whole entry, looked up): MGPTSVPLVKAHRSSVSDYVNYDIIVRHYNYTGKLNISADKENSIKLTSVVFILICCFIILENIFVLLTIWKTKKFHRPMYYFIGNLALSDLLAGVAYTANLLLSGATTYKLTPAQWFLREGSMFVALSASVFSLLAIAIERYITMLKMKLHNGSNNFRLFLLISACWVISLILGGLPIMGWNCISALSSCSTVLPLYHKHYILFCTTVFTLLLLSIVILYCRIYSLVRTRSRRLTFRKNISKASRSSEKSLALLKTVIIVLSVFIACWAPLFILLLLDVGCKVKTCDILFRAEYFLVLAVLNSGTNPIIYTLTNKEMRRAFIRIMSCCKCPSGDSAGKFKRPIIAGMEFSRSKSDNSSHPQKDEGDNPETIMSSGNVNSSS
* marks the source's active call; other numbers are inactive results; . = not tested or not shown. An excerpt weighted towards active compounds, which were near 1.9% of everything screened.

SMILES	Jurkat tox 60K	SKBR3 24h inh	HEK293 NFkB inh	S1P1 ag pot
O[C@@H]1CCCC[C@H]1N1CCC(c2ccccc2)CC1	7	109	4	1
CCn1nc(-c2cccs2)nc2c(=O)n(C)c(=O)nc1-2	36*	27*	97*	96*
N=c1c2c(n(Cc3ccc(Cl)cc3Cl)c3c1CCC3)CCCC2	37*	.	-2	-8
CCC(=NCCOc1ccc(Cl)cc1)c1c(O)n(C)c(=O)n(C)c1=O	.	105	.	62*
O=C1CN=C(c2cccs2)c2c(sc3c2CCCC3)N1	86*	113	4	5
CSC(=Nc1ccccc1)c1c(O)n(C)c(=O)n(C)c1=O	34*	85	14	19
O=C(NCC(c1cccnc1)N1CCN(c2ccc(F)cc2)CC1)Oc1ccccc1 (stereo unspecified)	.	.	16	.
CCOC(=O)/C(CCCN(CC)CC)=N\O	-3	.	11	-48
COc1cccc(OC)c1C1=NCC(=O)Nc2c1oc1ccc(Br)cc21	99*	.	28	4
CCC(=NCCN1CCCCC1)c1c(O)n(C)c(=O)n(C)c1=O	.	90	.	-4
CCn1c(O)c(C(=O)CC2NCCc3ccccc32)c(=O)n(CC)c1=S (stereo unspecified)	.	3.2*	.	-6
CCCNS(=O)(=O)c1ccc(OCC(=O)N2CCN(Cc3ccc4c(c3)OCO4)CC2)cc1	31*	66	25	27
CC(C)NS(=O)(=O)c1ccc(OCC(=O)N2CCN(Cc3ccccc3)CC2)cc1	12	96	13	15
N=c1sc2c(n1Cc1ccccc1)CCCC2	-4	.	13	-13
O=C(c1cc2c(s1)-c1ccccc1OC2)N1CCC2(CC1)OCCO2	38*	.	-37	-38
CC(C)OC(=O)C1C(=O)NC2(C)CC1c1ccccc1O2 (stereo unspecified)	.	.	8	.
CCCCCCn1c(N)c(C(=O)NCCN2CCOCC2)c2nc3ccccc3nc21	-3	2.3*	1	-130
CCN(CC)CCCC(C)N=C(c1ccccc1)c1c(O)n(C)c(=O)n(C)c1=O (stereo unspecified)	.	93	.	-8
COCCOC(=O)C1=C(N)Oc2c(c(=O)oc3ccccc23)[C@@]12C(=O)Nc1ccccc12	.	81	.	10
NCC(CC(=O)O)c1ccc(Cl)cc1 (stereo unspecified)	.	122	.	-22
